Measured values published in ChEMBL document CHEMBL4699492, “Discovery of Novel Pyrazolo[3,4-b] Pyridine Derivatives with Dual Activities of Vascular Remodeling Inhibition and Vasodilation for the Treatment of Pulmonary Arterial Hypertension” (J Med Chem, 2020).
The source made the active and inactive calls. No cut-off for these calls is given here.

Experiments:
Rattus norvegicus [1] = experiment: Inhibition of vascular remodeling activity in Sprague-Dawley rat model of hypoxia-induced pulmonary artery hypertension assessed as increase in body weight at 10 mg/kg, po administered daily for 2 weeks; type: functional, organism-based
[2] = Effect on total Smad2/3 level in lungs of Sprague-Dawley rat model of hypoxia-induced pulmonary artery hypertension at 10 mg/kg, po administered daily for 2 weeks by Western blot analysis; type: ADME, organism-based; conditions: in vivo, 336 h
Outline: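 Hypoxic PAH model in male SD rats (160-200 g) kept at 10% O2 for 4 weeks. Oral dosing at 10 mg/kg daily for 14 days, suspended in 0.5% CMC-Na; control and hypoxia groups received vehicle only. Lungs homogenized in RIPA with protease and phosphatase inhibitors. 30 µg protein run on 10% SDS-PAGE, then PVDF blotting, with β-actin as loading reference. Three independent runs.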

[3] = biological target: T1, AMP-activated protein kinase, AMPK (Homo sapiens) (UniProt P54646+O43741+P54619+Q9UGJ0+Q9Y478+Q13131+Q9UGI9); experiment: Inhibition of AMPK in TGFbeta-induced HPASMC assessed as reduction in cell migration measured after 24 hrs by wound healing assay; type: tissue-based; conditions: Pulmonary Artery Smooth Muscle Cells, dose microM 5-10, time 24.0 hrs
Outline: (§1)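 Wound-healing assay. 5 × 10^4 cells were seeded per well and grown 24 h to near confluence. The monolayer was scratched with a pipette tip and washed with PBS. Cells were then kept in 1% FBS medium with TGF-β (10 ng/mL) or under hypoxia (1% O2, 5% CO2, 94% N2), alone or with compound. Migration ran 24 h at 37 °C, imaged at 0 and 24 h. Mean ± SD from three independent experiments.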

[4] = biological target: T1, AMP-activated protein kinase, AMPK (Homo sapiens); experiment: Inhibition of AMPK in hypoxia-induced HPASMC assessed as reduction in cell migration measured after 24 hrs by wound healing assay; type: tissue-based; conditions: Pulmonary Artery Smooth Muscle Cells, dose microM 5-10, time 24.0 hrs; outline: as §1
[5] = biological target: T1, AMP-activated protein kinase, AMPK (Homo sapiens); experiment: Inhibition of AMPK in TGFbeta-induced HLF1 cells assessed as reduction in cell migration measured after 24 hrs by wound healing assay; type: cell-based; conditions: dose microM 5-10, time 24.0 hrs; outline: as §1
Aorta = experiment: Vasodilating activity in Sprague-Dawley rat aortic rings assessed as reduction in phenylephrine-induced contractions; type: functional, tissue-based
Outline: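 Thoracic aorta from male SD rats (250-280 g) anesthetized with chloral hydrate, cut into 4 mm rings. Rings held in Krebs-Henseleit at 37 °C gassed with 95% O2/5% CO2, under 2 g resting tension, equilibrated 60 min, and precontracted with 10^-7 M phenylephrine. Cumulative concentrations of 3×10^-9 to 10^-6 M (final) applied. Percent relaxation of the initial contraction taken at 1 µM, and EC50 derived.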

Homo sapiens = species: Homo sapiens; experiment: Inhibition of CaMKKbeta phosphorylated recombinant human AMPK alpha1/beta1/gamma1 using 1-biotin as substrate incubated for 60 mins by HTRF assay; conditions: time 1.0 hrs
Outline: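 Kinase reaction with 0.16 µM STK substrate 1-biotin, 0.8 mmol DTT, 4 mmol MgCl2, 4 µM ATP and compound, started by adding 1 ng/µl CaMKKβ-prephosphorylated AMPK (α1β1γ1). Ran 1 h at 37 °C, then Eu3+-cryptate STK antibody plus 57.5 nmol/L XL-665 for 1 h at room temperature. Activity read as the 665/620 ratio ×10000. Curves averaged from three independent experiments.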

[6] = test system: Pulmonary Artery Smooth Muscle Cells; experiment: Stimulation of sGC in HPASMC assessed as increase in intracellular cGMP level measured after 1 hr in presence of […] IBMX by cGMP-d2/europium cryptate reagent based HTRF assay; type: tissue-based; conditions: Homo sapiens, filed as activator
Outline: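 HPASMCs at 100 000 cells/mL in PBS with 1 mM IBMX and 0.2% BSA, with or without 10 µM ODQ. Exposed to a 6-point, 10-fold dilution series (top 200 µM, 2× stock) in triplicate for 1 h at room temperature. cGMP-d2 in lysis buffer and europium cryptate added, then 1 h at room temperature before HTRF reading. Three independent experiments averaged.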

[7] = Antiproliferative activity against HPASMC assessed as reduction in TGFbeta-induced cell proliferation measured after 48 hrs by CCK8 assay; type: functional, tissue-based; conditions: Homo sapiens, Pulmonary Artery Smooth Muscle Cells
Outline: (§2)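 HPASMCs grown in high-glucose D-MEM with 20% FBS and HLF1 in D-MEM/F-12 (1:1) with 10% FBS. Cells stimulated with TGF-β (10 ng/mL) at 37 °C, 5% CO2, then exposed to a concentration range for 48 h. CCK-8 added for 4 h and absorbance read at 490 nm. IC50 derived from the curves.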

[8] = test system: Pulmonary Artery Smooth Muscle Cells; experiment: Stimulation of sGC in HPASMC assessed as increase in intracellular cGMP level measured after 1 hr in absence of PDE5 inhibitor IBMX and presence of sGC inhibitor ODQ by cGMP-d2/europium cryptate reagent based HTRF assay; type: tissue-based; conditions: Homo sapiens, filed as activator
Outline: (§3)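 HPASMCs were suspended at 100,000 cells/mL in PBS with 0.2% BSA, with or without 10 µM ODQ. Compounds were added as a 6-point, 10-fold dilution series; the top 2× stock was 200 µM. Incubation was 1 h at room temperature, in triplicate. cGMP-d2 in lysis buffer and europium cryptate were then added for 1 h before HTRF reading. Three independent experiments.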

[9] = test system: Pulmonary Artery Smooth Muscle Cells; experiment: Stimulation of sGC in HPASMC assessed as increase in intracellular cGMP level at 100 uM measured after 1 hr in presence of PDE5 inhibitor IBMX by cGMP-d2/europium cryptate reagent based HTRF assay relative to control; type: tissue-based; conditions: Homo sapiens, filed as activator; outline: as §3
Rattus norvegicus [10] = experiment: Inhibition of vascular remodeling activity in Sprague-Dawley rat model of hypoxia-induced pulmonary artery hypertension assessed as reduction in pulmonary artery medial thickness at 10 mg/kg, po administered daily for 2 weeks by H and E staining based digital microscopic analysis; type: functional, organism-based
Outline: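 Hypoxia model in male SD rats (10% O2, 4 weeks) with oral dosing at 10 mg/kg daily for 14 days in 0.5% CMC-Na. Paraffin-embedded lung tissue was cut into 5 µm sections and stained with H&E. Pulmonary artery medial thickness was quantified, n = 5/group.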

[11] = Half life in human liver microsomes at 1.5 uM preincubated for 5 mins followed by NADPH addition and measured up to 45 mins by LC-MS/MS analysis; type: ADME, Microsome; conditions: time <=50 min
Outline: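 Liver microsomes (0.75 mg/mL), human or SD rat, in 0.1 M potassium phosphate pH 7.4 with 3.0 mM MgCl2 and 1.5 µM compound, run in duplicate. After 5 min preincubation at 37 °C, reaction started with 3 mM NADPH. Quenched at 0, 5, 15, 30 and 45 min with ice-cold acetonitrile containing internal standard. Ketanserin served as positive control and a no-NADPH buffer incubation as negative control. LC-MS/MS read-out.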

Rattus norvegicus [12] = experiment: Inhibition of vascular remodeling activity in Sprague-Dawley rat model of hypoxia-induced pulmonary artery hypertension assessed as decrease in ratio of RV/tibial length at 10 mg/kg, po administered daily for 2 weeks; type: functional, organism-based
[13] = Protein binding in rat plasma; type: ADME, cell-free; conditions: read-out: PPB (converted)
[14] = test system: Pulmonary Artery Smooth Muscle Cells; experiment: Stimulation of sGC in HPASMC assessed as increase in intracellular cGMP level at 100 uM measured after 1 hr in presence of PDE5 inhibitor IBMX and sGC inhibitor ODQ by cGMP-d2/europium cryptate reagent based HTRF assay; type: tissue-based; conditions: Homo sapiens; outline: as §3
[15] = Antiproliferative activity against HLF1 cells assessed as reduction in TGFbeta-induced cell proliferation measured after 48 hrs by CCK8 assay; type: functional, cell-based; conditions: Homo sapiens, HLF1, 48 h; outline: as §2

Cc1ccccc1COc1nc2c(cc1-c1nc(N)cc(N)n1)c(C)nn2-c1ccccc1
inhibition (Rattus norvegicus [1]): Active
Activity [2]: Non-Toxic
inhibition [3]: Dose-dependent effect
inhibition [4]: Dose-dependent effect
inhibition [5]: Dose-dependent effect
EC50 (Aorta): 0.29 µM
inhibition (Homo sapiens): Dose-dependent effect
Activity [6]: Dose-dependent effect
IC50 [7]: 17 µM
Activity [8]: Active
Activity [9]: 40%
inhibition (Rattus norvegicus [10]): Active
half-life at 1.5 µM [11]: 2.08 h
inhibition (Rattus norvegicus [12]): Active
fraction unbound [13]: 0.007
Activity [14]: inactive
IC50 [15]: 38.5 µM
